# Measurements taken from ChEMBL document CHEMBL3784955, “Development and in Vitro Evaluation of a Microbicide Gel Formulation for a Novel Non-Nucleoside Reverse Transcriptase Inhibitor Belonging to the N-Dihydroalkyloxybenzyloxopyrimidines (N-DABOs) Family” (J Med Chem, 2016).
# Active and inactive are the calls of the source. The calls are words filed in the database; no cut-off is given here.
# Legend:
# [1] = test system: Human immunodeficiency virus 1; experiment: Antiviral activity against HIV1 NL4.3 infected in human TZM-bl cells incubated for 30 mins prior to infection measured after 48 hrs by luciferase assay; type: functional, organism-based; conditions: Human immunodeficiency virus 1, NL4.3, TZM-bl
# Method in brief: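 TZM-bl cells (10 000/well, 10⁵ cells/mL in medium with 30 μg/mL DEAE dextran) preincubated 30 min at 37 °C, 5% CO₂ with serial compound dilutions; 200 TCID₅₀ HIV-1 WT or mutant virus added, luciferase read after 48 h. Triplicate wells, ≥2 independent experiments; % inhibition vs untreated controls, EC₅₀ by nonlinear regression.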
# [2] = test system: Human immunodeficiency virus 1; experiment: Antiviral activity against HIV1 NL4.3 expressing reverse transcriptase L100I mutant infected in human TZM-bl cells incubated for 30 mins prior to infection measured after 48 hrs by luciferase assay; type: functional, organism-based; conditions: Human immunodeficiency virus 1, NL4.3, TZM-bl
# Method in brief: (§1)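 TZM-bl cells (10,000/well at 10⁵ cells/mL, medium with 30 μg/mL DEAE dextran) preincubated 30 min at 37 °C, 5% CO₂ with serial compound dilutions. Then 200 TCID₅₀ mutant HIV-1 added per well. After 48 h, luciferase read. Triplicate wells, at least two independent experiments. % inhibition versus untreated controls fitted by nonlinear regression to give EC₅₀.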
# [3] = Cytotoxicity against human TZM-bl cells assessed as reduction in cell viability after 2 days by WST-1 assay; type: cell-based
# Method in brief: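 10 000 TZM-bl cells cultured 48 h with serial compound dilutions; WST-1 added and absorbance at 450 nm read after 90 min. Three replicate wells, ≥2 independent experiments; % viability vs untreated controls, CC₅₀ by nonlinear regression.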
# [4] = test system: Human immunodeficiency virus 1; experiment: Antiviral activity against HIV1 NL4.3 expressing reverse transcriptase V90I mutant infected in human TZM-bl cells incubated for 30 mins prior to infection measured after 48 hrs by luciferase assay; type: functional, organism-based; conditions: Human immunodeficiency virus 1, NL4.3, TZM-bl; method in brief: as §1
# [5] = test system: Human immunodeficiency virus 1; experiment: Antiviral activity against HIV1 NL4.3 expressing reverse transcriptase E138K mutant infected in human TZM-bl cells incubated for 30 mins prior to infection measured after 48 hrs by luciferase assay; type: functional, organism-based; conditions: Human immunodeficiency virus 1, NL4.3, TZM-bl; method in brief: as §1
# [6] = test system: Human immunodeficiency virus 1; experiment: Antiviral activity against HIV1 NL4.3 expressing reverse transcriptase K101E mutant infected in human TZM-bl cells incubated for 30 mins prior to infection measured after 48 hrs by luciferase assay; type: functional, organism-based; conditions: Human immunodeficiency virus 1, NL4.3, TZM-bl; method in brief: as §1
# [7] = test system: Human immunodeficiency virus 1; experiment: Antiviral activity against HIV1 NL4.3 expressing reverse transcriptase K103N mutant infected in human TZM-bl cells incubated for 30 mins prior to infection measured after 48 hrs by luciferase assay; type: functional, organism-based; conditions: Human immunodeficiency virus 1, NL4.3, TZM-bl; method in brief: as §1
# [8] = test system: Human immunodeficiency virus 1; experiment: Antiviral activity against HIV1 NL4.3 expressing reverse transcriptase Y181C mutant infected in human TZM-bl cells incubated for 30 mins prior to infection measured after 48 hrs by luciferase assay; type: functional, organism-based; conditions: Human immunodeficiency virus 1, NL4.3, TZM-bl; method in brief: as §1
# [9] = test system: Human immunodeficiency virus 1; experiment: Antiviral activity against HIV1 NL4.3 expressing reverse transcriptase V106A mutant infected in human TZM-bl cells incubated for 30 mins prior to infection measured after 48 hrs by luciferase assay; type: functional, organism-based; conditions: Human immunodeficiency virus 1, NL4.3, TZM-bl; method in brief: as §1
# [10] = molecular target: Human immunodeficiency virus type 1 reverse transcriptase (Human immunodeficiency virus 1, UniProt Q72547); experiment: Inhibition of recombinant HIV1 His-tagged p66/p51 reverse transcriptase expressed in Escherichia coli assessed as reduction in [3H]dTTP incorporation using poly(rA)-oligo(dT) (12 to 18 bp) as template/primer incubated for 20 mins by scintillation counting method
# [11] = Effective permeability of compound at pH 7.4 after 5 hrs by PAMPA; type: ADME; conditions: read-out: Peff
# Method in brief: (§2)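 Filter coated with 1% w/v phosphatidylcholine in dodecane; acceptor 50% DMSO in phosphate buffer. 5 h at room temperature with gentle shaking; LC-UV at 280 nm on both sides; Pe calculated in cm/s. Three plates on different days.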
# [12] = Effective permeability of compound at pH 4.2 after 5 hrs by PAMPA; type: ADME; conditions: read-out: Peff; method in brief: as §2
# Liver microsome = experiment: Metabolic stability in liver microsomes (unknown origin) assessed as parent compound remaining; type: ADME; conditions: human
# [13] = test system: Human immunodeficiency virus 1; experiment: Antiviral activity against HIV1 NL4.3 infected in human TZM-bl cells using compound gel formulation incubated for 72 hrs by luciferase based transwell assay; type: functional, organism-based; conditions: Human immunodeficiency virus 1, NL4.3, TZM-bl
# Method in brief: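 Transwell format, gel reformulated without β-cyclodextrins. TZM-bl cells (4 × 10⁴/apical chamber, 3 μm pore) cultured overnight. 60 TCID₅₀ NL4.3 added apically with gel at 50%, final drug 5000–0.5 nM (tenfold steps); medium in basal compartment. Blank gel used for virus titration. Luciferase read-out; triplicates.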
# [14] = Chemical stability in pH 4.2 solution assessed as drug recovery using compound gel formulation incubated for 1 month at room temperature under dark condition; type: physicochemical; conditions: pH 4.2 solution (compound gel formulation), read-out: Drug recovery
# Method in brief: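 Gel at pH 4.2 (vaginal formulation) with final drug concentration 17 μM stored 1 month at room temperature without light; drug recovery measured, with viscosity and pH monitored.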
# [15] = Selectivity index, ratio of CC50 for human TZM-bl cells to EC50 for HIV1 NL4.3 infected in human TZM-bl cells; type: toxicity, cell-based; conditions: read-out: Ratio CC50/EC50
# Method in brief: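 SI = CC50/EC50 in TZM-bl cells. EC50: 10 000 cells (10⁵/mL, 30 μg/mL DEAE dextran) preincubated 30 min at 37 °C with serial compound dilutions, then infected with 200 TCID50 virus; luciferase read at 48 h. CC50: 10 000 cells given serial dilutions for 48 h; WST-1 absorbance at 450 nm after 90 min. Triplicates, ≥2 experiments; nonlinear regression.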
# [16] = test system: Human immunodeficiency virus 1; experiment: Antiviral activity against HIV1 NL4.3 infected in human TZM-bl cells using compound gel formulation incubated for 30 mins prior to infection measured after 48 hrs by luciferase assay; type: functional, organism-based; conditions: Human immunodeficiency virus 1, NL4.3, TZM-bl
# Method in brief: (§3)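 Gel formulation tested by the free-drug TZM-bl procedure alongside free drug in solution and blank gel: 10 000 cells with 30 μg/mL DEAE dextran, 30 min preincubation at 37 °C, 200 TCID₅₀ virus, luciferase after 48 h. Each concentration in triplicate; EC₅₀ from % inhibition vs untreated controls by nonlinear regression.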
# [17] = Cytotoxicity against human TZM-bl cells assessed as reduction in cell viability at 5% gel formulation of compound after 2 days by WST-1 assay; type: cell-based; conditions: 48 h
# [18] = test system: Human immunodeficiency virus 1; experiment: Antiviral activity against HIV1 NL4.3 infected in human TZM-bl cells using compound gel formulation stored at room temperature in dark for 1 month incubated for 30 mins with cells prior to infection measured after 48 hrs by luciferase assay; type: functional, organism-based; method in brief: as §3
Structure (SMILES),EC50 [1] [nM],CC50 at 48 h [3] [nM],EC50 [5] [nM],EC50 [6] [nM],EC50 [7] [nM],EC50 [8] [nM],EC50 [9] [nM],other results
Cc1c(C(C)c2c(F)cccc2F)nc(N(C)Cc2ccc(N3CCN(C)CC3)cc2)[nH]c1=O (centres undefined),7.9,26200,42,138,2460,331,,EC50 [2]: 1570 nM; EC50 [4]: 22 nM
COc1ccc(CN(C)c2nc(C(C)c3c(Cl)cccc3Cl)c(C)c(=O)[nH]2)cc1 (centres undefined),12,> 100000,,,,209,10,IC50 [10]: 17 nM
Cc1c(Cc2c(Cl)cccc2Cl)nc(N(C)Cc2ccc([N+](=O)[O-])cc2)[nH]c1=O,8.6,19500,35,51,367,201,,EC50 [2]: 220 nM; EC50 [4]: 13 nM; IC50 [10]: 7.85 nM; Papp at 5 h [11]: 10.9 ×10⁻⁶ cm/s; Papp at 5 h [12]: 1.9 ×10⁻⁶ cm/s; Stability (Liver microsome): 99%
COc1ccc(C2CC2CSc2nc(C(C)c3c(F)cccc3F)c(C)c(=O)[nH]2)cc1 (centres undefined),93,31100,246,450,549,1610,56,
COc1ccc(CN(C)c2nc(C(C)c3c(F)cccc3F)cc(=O)[nH]2)cc1 (centres undefined),2.6,48100,9.1,17,34,94,0.87,
Cc1c(C(C)c2c(Cl)cccc2Cl)nc(N(C)Cc2ccc(N3CCN(C)CC3)cc2)[nH]c1=O (centres undefined),29,> 10000,103,294,1040,627,6.3,Papp at 5 h [11]: 0.91 ×10⁻⁶ cm/s; Stability (Liver microsome): 99%
Cc1c(Cc2c(Cl)cccc2Cl)nc(N(C)Cc2ccc(N3CCN(C)CC3)cc2)[nH]c1=O,94,3200,274,> 1000,792,704,18,Papp at 5 h [11]: 1.37 ×10⁻⁶ cm/s; Papp at 5 h [12]: 0.58 ×10⁻⁶ cm/s; Stability (Liver microsome): 99%
Cc1c(Cc2c(Cl)cccc2Cl)nc(N(C)Cc2ccc(N3CCNCC3)cc2)[nH]c1=O,110,20700,,,,,,
Cc1c(C(C)c2c(Cl)cccc2Cl)nc(N(C)Cc2ccc(N3CCOCC3)cc2)[nH]c1=O (centres undefined),86,38400,256,942,1500,1290,15,
Cc1cc(C)c(Nc2ccnc(Nc3ccc(C#N)cc3)n2)c(C)c1 [DAPIVIRINE],1.3,3400,,,,,,
Cc1c(C(C)c2c(Cl)cccc2Cl)nc(N(C)Cc2ccc([N+](=O)[O-])cc2)[nH]c1=O (centres undefined),104,> 50000,,,,,,
COc1ccc(CN(C)c2nc(Cc3c(Cl)cccc3Cl)c(C)c(=O)[nH]2)cc1,15,17900,,,,680,10,IC50 [10]: 5 nM
C[C@H](Cn1cnc2c(N)ncnc21)OCP(=O)(O)O [TENOFOVIR ANHYDROUS],,,,,,,,EC50 [13]: 3000 nM
Cc1c(C(C)c2c(Cl)cccc2Cl)nc(N(C)Cc2ccc(N3CCNCC3)cc2)[nH]c1=O (centres undefined),102,13200,,,,,,
Cc1c(Cc2c(Cl)cccc2Cl)nc(N(C)Cc2ccc(N3CCN(C(=O)OC(C)(C)C)CC3)cc2)[nH]c1=O,2930,2590,,,,,,
Cc1c(C(C)c2c(F)cccc2F)nc(N(C)Cc2n[nH]c3ccccc23)[nH]c1=O (centres undefined),329,> 100000,950,> 10000,> 10000,> 10000,,EC50 [2]: > 10000 nM; EC50 [4]: 687 nM
Cc1c(C(C)c2c(F)cccc2F)nc(N(C)Cc2ccc([N+](=O)[O-])cc2)[nH]c1=O (centres undefined),10,> 50000,65,134,518,814,,EC50 [2]: 1500 nM; EC50 [4]: 30 nM
COc1ccc(CN(C)c2nc(C(C)c3c(F)cccc3F)c(C)c(=O)[nH]2)cc1 (centres undefined),3.3,88800,17,31,102,80,,remaining at 730.5 h [14]: 100%; selectivity ratio [15]: > 10000; EC50 [2]: 84 nM; EC50 [4]: 8.7 nM; EC50 [16]: 2.3 nM; Activity [17]: Toxic; EC50 [13]: 30 nM; Activity [18]: Active; Papp at 5 h [11]: 5.54 ×10⁻⁶ cm/s; Papp at 5 h [12]: 3.78 ×10⁻⁶ cm/s; Stability (Liver microsome): 99%
Cc1c(Cc2c(Cl)cccc2Cl)nc(N(C)Cc2ccc(N3CCOCC3)cc2)[nH]c1=O,657,9900,,,,,,IC50 [10]: 90 nM; Papp at 5 h [11]: 21.9 ×10⁻⁶ cm/s; Stability (Liver microsome): 99%
